# HSF1 activator: increases HSF-1 driven luciferase reporter signal; NIH3T3-HGL HSF-1 luciferase reporter, MG132, 8 h; 100% = twice DMSO control signal; activation, % at 9 µM; 300,000 compounds, 1.7% hits; AID 504408;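 active = mean replicate activation of at least 50% with a set share of replicates each reaching 50%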
# N-glyco inh: N-linked glycosylation inhibition; D54 ERlucT glycosylation luciferase reporter, 24 h; percent of 100 nM tunicamycin response; 360,000 compounds, 0.23% hits; reporter increase, % at 12.5 µM; AID 588692;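 active = mean luciferase reporter signal, scaled so untreated is 0 and the glycosylation-blocking control 100, at or above a set limit in every replicate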;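 also: luciferase carries N-glycosylation sites so blocking glycosylation raises the light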
# PvdQ inh: blocks Pseudomonas aeruginosa PvdQ acylase activity | inhibition, % at 10 µM | purified PvdQ acylase, fluorescence plate reader | 340,000 compounds, 0.063% hits; in the data active = inhibition above about 30%, passing the limit was not always enough
# CaV13 ICDI inh: Primary screen for inhibitors of IQ motif and Ca2+-dependent inactivation inhibitor domain binding in CACNA1D, Förster resonance energy transfer in living cells, …; AID 743397; inhibition, % at 12.3 µM; HEK cells, CFP/YFP FRET ICDI-IQ, plate reader, 10 min; percent FRET-ratio fall versus neutral wells; 340,000 compounds, 0.098% hits;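 active = mean replicate inhibition of at least 30% and at least 1% of replicates passing that level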
# PfHsp90 set2: inhibits growth of yeast expressing Plasmodium falciparum Hsp90; inhibition, % at 9.4 µM; S. cerevisiae expressing PfHsp90, BacTiter-Glo ATP, 48 h; yeast lacking PDR1 and PDR3 efflux regulators; 310,000 compounds, 0.32% hits; AID 504621;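 active = every replicate shows inhibition above about 80%, whatever the replicate mean, limit read from the data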
# T cruzi repl: T. cruzi replication inhibition. T. cruzi beta-gal in NIH3T3, luminescence, 90 h. inhibition, % (test concentration not listed). 300,000 compounds, 1.4% hits. AID 1885;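 active = mean inhibition across valid replicates above about 55%, limit read from the data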;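 also: signal also drops with host cell toxicity which is not excluded here; higher percent means less beta-gal luminescence so fewer parasites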
#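 Incubation – ≥90 h infection period, 3 h prior cell attachment · System – NIH/3T3 fibroblasts plus reporter T. cruzi · Doses – compound pinned at 50 nL/well, DMSO · Read-out basis – percent inhibition of parasite-derived β-gal signal · Signal – luminescent β-galactosidase signal after 60 min lysis · Also added – 5000 T. cruzi trypomastigotes/well · Medium – Low-serum DMEM with 2% FBS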
# Hits are given with their value; n = inactive; u = inconclusive; x = no result shown; ! = not active in a repeat. Shown are actives, neighbours in structure and some others; about 3% of the full set was active somewhere.
SMILES,HSF1 activator,N-glyco inh,PvdQ inh,CaV13 ICDI inh,PfHsp90 set2,T cruzi repl
O=C(CSc1cccc2cccnc12)Nc1ccc(S(=O)(=O)N2CCOCC2)cc1,n,n,n,n,n,62.6
C[C@H](O)[C@@H]1C(=O)N2CCc3c([nH]c4c(-c5ccccc5)cccc34)[C@@H]2C[C@@H]1N(C)C(=O)c1ccco1,x,x,x,n,x,x
O=C(NCc1ccco1)c1cc(-c2cccc(Cl)c2)on1,n,n,n,n,n,n
Cc1nnsc1C(=O)N/N=C/c1ccccc1,n,n,n,n,n,n
CCCC1COC(Cn2cncn2)(c2ccc(C)cc2)O1 (centres undefined),n,n,n,n,98.6,u
O=C(OCC(=O)c1c[nH]c2ccccc12)c1ccc([N+](=O)[O-])s1,n,n,n,n,110,61
CC(=O)Oc1ccc(C(=O)Nc2cc(C)on2)cc1,n,n,n,55.9,n,n
COc1ccc(OCC(=O)Nc2ccc3c(c2)nc(CCN2CCN(C)CC2)n3C)cc1,53,n,n,n,n,n
CC(C)N(c1ccccc1)c1ccc(NC(=O)[C@@H]2O[C@H](CO)[C@@H](O)[C@H]2O)cc1,x,n,x,n,x,x
N#C/C(=C\c1ccc(Sc2ccccc2)o1)c1nc2ccccc2[nH]1,n,n,n,n,n,60.9
CC(C)OC(=O)Cc1nc2sc(-c3ccccc3)cc2c(=O)[nH]1,51.7,n,n,n,n,n
COc1ccc(C2O[C@@H](C)[C@@H]3C(=O)N4CCc5c([nH]c6ccccc56)[C@@H]4C[C@@H]3N2C)cc1 (some centres undefined),x,x,x,n,x,x
CCCCCCCCN1C(=O)[C@H](CC(=O)N2CCCCC2)C[C@@]2(C(=O)OC)CCCCC=C12,x,x,x,n,x,x
O=C(c1cc(-c2ccc(O)cc2)on1)N1CCCCCC1,68,n,n,n,n,n
O=C(NNC(=S)NC(=O)c1ccccc1Cl)c1cccc([N+](=O)[O-])c1,n,n,n,n,n,n
O=C(NCCC1=CCCCC1)c1ccc2c(c1)N(Cc1ccccc1)C(=O)CS2,n,n,n,n,x,56
CN=c1sc(C(=O)Nc2cccc(Cl)c2)cc(=O)n1C,n,31,n,n,n,n
Cc1ccc2nc3n(c(=O)c2c1)-c1ncccc1C(=O)NC3Cc1ccc(O)cc1 (centres undefined),x,n,x,n,x,x
C/C(=N\Nc1ncc(Cl)cc1Cl)c1ccccn1,n,n,n,x,108,69
Cc1cccc(C)c1OCC(=O)NNC(=S)NC(=O)C1CC1,n,n,n,n,104,n
CCOC(=O)N(C)C[C@@H]1OCc2cnnn2CCCC(=O)N([C@H](C)CO)C[C@H]1C,x,n,x,x,x,x
O=C(CSc1nc2ccccc2[nH]1)c1ccccc1F,57,n,n,n,n,n
N#CC1(NC(=O)CN2C(=O)c3ccccc3C2=O)CCCCC1,x,n,n,n,n,x
Cc1ccc2cccc(NC(=O)C(F)(F)F)c2n1,214.8,n,n,n,x,n
Cc1cc(C)nc(SC(C(=O)O)c2ccccc2)n1 (centres undefined),n,n,n,n,n,n
N#Cc1cn(Cc2ccccc2)c2ccccc12,n,n,35,n,n,n
CN(C)c1ccc(/C=C(\C#N)c2ccccn2)cc1,n,n,n,n,n,n
CN(C)/C=C1/C(=O)N(c2ccc([N+](=O)[O-])cc2)N=C1c1ccccc1,56,x,x,n,x,n
Cc1ccc(-c2c[n+](Cc3cccc(Cl)c3)c3n2CCC3)cc1,n,n,n,n,n,66.8
C=CCn1c(C)cc(C(=O)CSc2nc3ccccc3c(=O)[nH]2)c1C,x,n,n,n,100,x

# From PubChem BioAssay
